Results pooled from the literature.
Lines come from different studies, so protocols differ.

Cc1c2c(n(-c3ccc(F)cc3Cl)c1-c1ccc(OS(=O)(=O)CCC(F)(F)F)cc1)CCN(N1CCCCC1)C2=O has an AUC(0-t) of 0.89 µM·h (mouse; plasma; oral; 6 µmol/kg; single dose).
The AUC(0-t) of CCn1ncc2c(Nc3ccc(OC(F)(F)F)cc3)ncnc21 is reported as 201 ng·h/mL (male BALB/c mouse; plasma; oral; 20 mg/kg).
For Cc1nc2ccc(F)cc2n1-c1nc(N)c(F)c(Nc2ccc(C(F)(F)F)cc2)n1, the AUC(0-t) was 19300 ng·h/mL (nude mouse; plasma; oral; 10 mg/kg).
With COc1nc(-c2cc(C)c(N[C@@H](C)c3cc(F)cc(F)c3)nn2)ccc1-n1cnc(C)c1 the AUC(0-t) was 9560 ng·h/mL (male CD-1 mouse; plasma; oral; 5 mg/kg; single dose).
CC[C@H](C)[C@@H]1NC(=O)[C@@](C)(NC(=O)[C@H](CCCNC(=N)N)NC(=O)[C@H](CC(C)C)NC(=O)[C@@H](NC(=O)[C@H](CCC(N)=O)NC(=O)[C@H](CC(C)C)NC(C)=O)[C@@H](C)O)CCCC=CCCC[C@@](C)(C(=O)N[C@@H](CC(C)C)C(=O)N[C@@H](Cc2ccc3ccccc3c2)C(N)=O)NC(=O)[C@H](CCCNC(=N)N)NC(=O)[C@H](CCC(N)=O)NC1=O has an AUC(0-t) of 233000 ng·h/mL (male BALB/c mouse; plasma; intravenous; 10 mg/kg).
The AUC(0-t) of C[C@H]1[C@@H](O)O[C@@H]2O[C@@]3(C)CC[C@H]4[C@H](C)CC[C@@H]1[C@@]24OO3 is reported as 382 ng·h/mL (female SCID mouse; plasma; oral; 60 mg/kg).
For COc1ccc2nccc(N3CCc4c(cc(Cn5ccnc5)cc4-c4cn(C)nc4C(F)(F)F)C3=O)c2c1, the AUC(0-t) was 2080 ng·h/mL (male CD-1 mouse; plasma; oral; 10 mg/kg).
CN1CCN(C(=O)CN[C@@H]2C[C@H]2c2ccc(OCc3ccccc3)cc2)CC1 has an AUC(0-t) of 1660 ng·h/mL (mouse; plasma; intraperitoneal; 10 mg/kg).
With CS(=O)(=O)CCNCc1ccc(-c2ccc3ncnc(Nc4ccc(OCc5cccc(F)c5)c(Cl)c4)c3c2)o1 the AUC(0-t) was 97500 ng·h/mL (nude mouse; plasma; oral; 100 mg/kg; single dose).
For CNC(=O)c1cc(Oc2ccc(NC(=O)Nc3ccc(Cl)c(C(F)(F)F)c3)c(F)c2)ccn1, the AUC(0-t) was 18000 ng·h/mL (male mouse; plasma; oral; 10 mg/kg; single dose).
The AUC(0-t) of C=CC(=O)N1CC2CC(n3nc(-c4ccc(C(=O)Nc5ccccn5)cc4)c4c(N)ncnc43)CC2C1 (stereo not drawn) is reported as 175 ng·h/mL (SCID mouse; plasma; oral; 1 mg/kg).
With Cn1ccnc1N1CCN(CC2CCN(c3nccc4[nH]c(-c5cc(F)cc(F)c5)nc34)CC2)CC1 the AUC(0-t) was 19 µM·h (BALB/c mouse; blood; oral; 20 mg/kg).
For COc1ccc(C(O)COc2ccc(-c3csc(-c4ccc(OCC(O)c5ccc(OC)c(OC)c5)cc4)n3)cc2)cc1OC (stereo not drawn), the AUC(0-t) was 73000 ng·h/mL (C57BL/6 mouse; plasma; oral; 75 mg/kg).
CN1CCC(N2CCN(c3nccc4[nH]c(-c5ccc(F)c(F)c5)nc34)CC2)CC1 gave an AUC(0-t) of 6.63 µM·h (BALB/c mouse; blood; oral; 20 mg/kg).
For CCc1cc(C(=O)NC)c2nccc(N3CCc4c(cc(Cn5ccnc5)cc4-c4cn(C)nc4C(F)(F)F)C3=O)c2c1, the AUC(0-t) was 4180 ng·h/mL (male CD-1 mouse; plasma; intravenous; 3 mg/kg).
The AUC(0-t) of COc1nc(-c2cc(C)c(N[C@@H](C)c3c(F)cc(F)cc3F)nn2)ccc1-n1cnc(C)c1 is reported as 7960 ng·h/mL (male CD-1 mouse; plasma; oral; 5 mg/kg; single dose).
CN1CCN(C2CCN(c3nccc4[nH]c(-c5cc(F)cc(F)c5)nc34)CC2)CC1 has an AUC(0-t) of 11.8 µM·h (BALB/c mouse; blood; oral; 20 mg/kg).
For CCc1cc(OC)c2nccc(N3CCc4c(cc(Cn5ccnc5)cc4-c4cn(C)nc4C(F)(F)F)C3=O)c2c1, the AUC(0-t) was 224000 ng·h/mL (male CD-1 mouse; plasma; oral; 150 mg/kg).
